Shown is part of a subset that was picked to be rich in hits.
L major viab: reduces viability of Leishmania major promastigotes; resazurin fluorescence viability; inhibition, % at 10 µM; 200,000 tested, 9% active; in the data active = inhibition above about 50%;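 note: promastigotes grown with compound for 44 hours at 28 °C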
T cruzi repl: T. cruzi replication inhibition; T. cruzi beta-gal in NIH3T3, luminescence, 90 h; inhibition, % (test concentration not listed); 300,000 tested, 1.4% active; AID 1885;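 active = mean inhibition across valid replicates above about 55%, limit read from the data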;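 note: signal also drops with host cell toxicity which is not excluded here; 0% = plate median of DMSO wells and 100% = zero luminescence signal; higher percent means less beta-gal luminescence so fewer parasites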
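System: NIH/3T3 fibroblasts plus reporter T. cruzi. Medium: DMEM plus 2% FBS. Probe or stimulus: 5000 reporter trypomastigotes per well. Compound: single 50 nL compound addition per well in DMSO. Incubation: co-culture of at least 90 h after 3 h attachment. Detection: GalScreen β-gal luminescence, detergent lysis, 60 min. Evaluation: parasite load inhibition, %.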
HSF-1 act: increases HSF-1 driven luciferase reporter signal; AID 504408; activation, % at 9 µM; 300,000 tested, 1.7% active; NIH3T3-HGL HSF-1 luciferase reporter, MG132, 8 h; 100% = twice DMSO control signal;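 active = mean replicate activation of at least 50% with a set share of replicates each reaching 50%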;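 note: 0% = median of the neutral control wells and 100% = twice that signal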
HSF1 inhib: HSF1 inhibition; activity change, negative = inhibition, % at 7.5 µM (by protocol); 300,000 tested, 0.77% active; NIH3T3-HGL HSE-luciferase, MG132-induced, luminescence 8 h; hits give low values; AID 2098;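 active = more than half of replicate wells show activity change below -50%, luminescence cut by over half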;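 note: luciferase reports HSF-1 transcriptional activity via heat shock element; 0% = median of DMSO wells and -100% = zero luminescence signal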
Hsp70 act: transcriptional activators of Hsp70. AID 1203. activation, % at 10 µM. 200,000 tested, 0.04% active. HeLa Hsp70 promoter luciferase reporter, luminescence; scaled: vehicle 0, proteasome-inhibitor control 100%;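 active = activation above the mean across all tested compounds plus 3 SD, cutoff set per campaign, cut at about 5.5% in these data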;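 note: 100% = MG132 at 30 µM as the positive control and 0% = DMSO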
* marks the source's active call; other numbers are inactive results; ? = inconclusive; . = no result given.

SMILES	L major viab	T cruzi repl	HSF-1 act	HSF1 inhib	Hsp70 act
N=c1c(C(=O)NCc2ccc(F)cc2)cc2c(=O)n3ccccc3nc2n1CCCN1CCOCC1	60.1*	.	.	.	1.2
CCOC(=O)C1(Cc2ccccc2)CCN(Cc2ccc3cc(NC(C)=O)ccc3n2)CC1	13.9	17.2	3.8	-2.1	0.2
CN(C)CCCN(C(=O)CCOc1ccccc1)c1nc2ccc(F)cc2s1	93.1*	.	.	.	0.3
C=CCOc1ccc(C2/C(=C(/O)c3ccc(OC)cc3)C(=O)C(=O)N2CCN2CCNCC2)cc1 (centres undefined)	.	-6.1	3.1	3.6	.
COC(=O)CSc1nnc(CNC(=O)c2cc(OC)cc(OC)c2)n1-c1ccc(F)cc1	-5.9	-1.7	-2.6	1.3	-0.3
O=C(c1ccccc1[N+](=O)[O-])n1cnc2ccccc21	-1.8	-11.6	-16.4	-19.1	4.0
COc1ccc2c(c1)-c1c(sn(-c3ccccc3)c1=S)C(C)(C)N2	25.5	50.5	55.2*	18.2	-0.4
Fc1cccc(-c2cc3nc4c(c(N5CCOCC5)n3n2)CCCC4)c1	7.0	18.5	19.2	11.6	0.1
CNS(=O)(=O)c1cc(-c2nnc(Nc3ccc(NC(C)=O)cc3)c3ccccc23)ccc1C	.	-5.9	-1.7	0.9	.
Cc1ccc(-n2nc3c(=O)n(CCCC(=O)NCc4ccc(C)o4)nc(C)c3c2C)cc1	.	1.9	6.0	2.0	.
Cn1nc([N+](=O)[O-])c(C(C#N)c2nc3ccccc3n2C)c(Cl)c1=O (centres undefined)	0.3	-9.6	61.0*	39.7	-0.2
COC(=O)c1ccc(N2C(=O)Nc3ccccc3N2O)cc1	3.8	-10.2	-40.3	-35.2	0.3
O=C(Nc1cc(Oc2ccc(Cl)cc2)cc([N+](=O)[O-])c1)c1ccco1	64.1*	34.1	1.2	0.1	-0.1
CC(C)C[C@H](NC(=O)C1CC(=O)N(c2ccc3c(c2)OCCO3)C1)C(=O)N1CCCCC1 (some centres undefined)	.	-4.8	-9.8	-3.4	.
CCN(CC)CCn1c(NCc2nc3ccccc3n2Cc2ccccc2)nc2ccccc21	100.1*	51.2	-0.2	4.9	0.0
CCCOC1CCCN(C(=O)c2cc(COc3ccc(-n4cncn4)cc3)on2)C1 (centres undefined)	.	-29.9	60.1*	32.2	.
COc1ccc(Nc2cc3n(c(=O)n2)CCc2cc(OC)c(OC)cc2-3)cc1	.	-3.8	-6.3	-15.7	.
COc1ccc(C(=O)N2CCCC(CNC(=O)c3ccccc3Cl)C2)o1 (centres undefined)	.	7.6	22.8	4.0	.
CSc1cnc2c(N)nc(N(C)C)nc2n1	57.7*	-9.8	1.5	0.0	-0.3
c1cc(CNC2C3CC4CC(C3)CC2C4)ccn1 (centres undefined)	82.8*	2.2	-11.1	-1.7	-0.2
Cc1cccc(C)c1-n1c(C)cc(/C=N/NC(N)=S)c1C	96.5*	53.4	-12.1	-0.7	0.1
CCOC(=O)c1sc(NC(=O)CCN2CCN(C)CC2)c(C(=O)OCC)c1C	100.3*	10.6	2.0	-7.0	-0.3
O=C1CC(N2CCN(Cc3ccccc3)CC2)C(=O)N1CCc1ccccc1 (centres undefined)	88.4*	21.1	6.3	4.2	-0.2
COCCNCCCCOc1ccc(Br)cc1C	99.6*	22.6	-6.3	-3.6	-0.1
O=C(NCCc1nc(-c2ccccc2)no1)c1ccco1	.	-29.7	-8.8	-5.0	.
SMILES	L major viab	T cruzi repl	HSF-1 act	HSF1 inhib	Hsp70 act
Cc1cnc(NC(=O)C2CC=CCC2)s1 (centres undefined)	.	-20.6	-9.0	-7.7	.
CCN(CC)C(=O)c1ccc2c(=O)n(Cc3cccc(Br)c3)c(=S)[nH]c2c1	.	5.9	10.4	-0.9	.
C=CCOc1ccccc1CNc1ccc2c(c1)OCCO2	40.3	73.0*	-37.9	?	-0.5
O=C/C=C/c1c(-c2ccccc2)cc2oc3ccccc3cc1-2	.	-6.5	?	52.3	.
COc1ccc(C2CC(c3ccc(Br)cc3)=NN2C(=O)CSC2=NN3CCCC(=O)N=C3S2)cc1 (centres undefined)	.	60.0*	-12.2	-0.2	.
Cc1ccc(C)c(NC(=O)C(=O)NCc2ccccn2)c1	64.3*	-13.8	-12.6	1.9	-0.1
COC(=O)C1=CN(c2ccc(F)cc2)C=C(C(=O)OC)C1c1ccc([N+](=O)[O-])cc1	.	?	-8.4	0.7	.
Cc1ccc(C(=O)/C=C/NNC(=O)c2ccccc2O)cc1	.	-9.6	52.9*	18.1	.
COc1ccc(Br)cc1CNC(=O)CCN1C(=O)COc2ccccc21	-5.5	-7.9	-74.5	-67.5*	-0.2
COc1ccccc1CNC(=O)c1sccc1-c1ccccc1	.	25.7	-3.3	-4.5	.
CCCC(=O)NC(Nc1ccccc1F)C(Cl)(Cl)Cl (centres undefined)	10.4	22.8	-1.7	-6.5	-0.1
COCc1cc(=O)[nH]c(Nc2nc(C)c3cc(OC)ccc3n2)n1	31.3	-5.2	-4.9	-3.2	-0.5
Cc1ccc(OCC(O)CNC2CCCC2)c(C)c1 (centres undefined)	.	1.6	-6.3	-1.1	.
O=C(CC1Sc2ncnn2C1=O)Nc1ccccc1 (centres undefined)	99.8*	16.1	-3.5	-5.9	-0.3
Cc1ccc(-n2c(C)cc(C(=O)COC(=O)c3ccc[nH]c3=O)c2C)cc1C	0.7	-18.7	-20.1	-14.0	0.1
CNc1nc(-c2ccccn2)nnc1-c1ccccc1	98.7*	5.9	3.3	-14.1	-0.2
Cc1ccc(N(C(=O)c2nsc(Cl)c2Cl)C(C(=O)NC2CCCC2)c2ccc(O)cc2)cc1C (centres undefined)	76.4*	47.7	14.9	3.3	-0.3
COc1ccc(-c2cn3cccnc3n2)cc1NC(=O)c1cc(OC)c(OC)c(OC)c1	25.3	1.6	-2.0	-6.2	0.1
O=C(Nc1ccc(N2CCCCC2)cc1)c1ccccn1	-2.2	18.3	-71.3	-66.9*	-0.7
Cc1ccc(C(=O)N2CCN3C(=O)c4ccccc4C23c2ccccc2)cc1 (centres undefined)	53.6*	6.2	-49.3	-35.2	-0.2
O=[N+]([O-])c1cccc(-c2nnc(-c3ccccc3)o2)c1	-6.5	5.1	-83.6	-78.1*	-0.1
CC(C)Cn1c(/C=C/c2ccco2)nc2ccccc21	61.1*	26.4	-17.4	0.6	-0.3
Cc1ccc(Cn2c(Sc3nccc(C)n3)nc3c2c(=O)[nH]c(=O)n3C)cc1	1.3	1.7	31.5	8.3	-0.1
CC1(C)CC(=O)C2=C(C1)OC(N)=C(C#N)C21C(=O)N(Cc2ccccc2Cl)c2ccccc21 (centres undefined)	58.8*	14.0	10.2	1.6	-0.3
CCOc1ccccc1NCc1cc(=O)oc2cc(C)c(O)cc12	.	40.2	-8.3	-3.3	.
Fc1ccc(COc2ccccc2CNCc2ccncc2)cc1	98.3*	56.4*	11.2	5.8	-0.1
O=C(NCCCCc1ccccc1)c1ccccc1Cl	-5.4	-10.5	0.8	-9.0	0.1
CC1CCN(Cc2nnnn2-c2cccc([N+](=O)[O-])c2)CC1	-1.6	11.5	20.4	14.0	-0.3

Source: PubChem (several laboratories)
